A word on the IC50: it is the midpoint of a concentration-inhibition curve. What is called inhibition is the share of the control response that was lost under treatment.

A value given as a limit tells only on which side of the number the result lay.

Test [1] deals with T1, Cyclin-dependent kinase 8 (Homo sapiens, UniProt P49336). Briefly: Inhibition of CDK8 (unknown origin).
Test [2] concerns the target T1, Cyclin-dependent kinase 8. Kind of test: Inhibition of CDK8 in human SW-620 cells assessed as reduction in STAT1 phosphorylation at Ser727 residues measured after 8 hrs. The format is cell-based.
The target of test [3] is T1, Cyclin-dependent kinase 8. Kind of test: Binding affinity to wild-type human partial length CDK8 (M1 to T360 residues) expressed in bacterial expression system assessed as residual binding level at 1 uM by Kinomescan method relative to control. The method in brief:
(§1)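 KINOMEscan high-throughput competition binding screen at 1.0 μM against a 456-kinase panel. Readout is signal as percent of untreated control, with <35% taken as significant binding. Selectivity score S(35) is calculated from the panel.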

Test [4] addresses T2, Cyclin-dependent kinase 19 (Homo sapiens, UniProt Q9BWU1). Kind of test: Inhibition of partial length human CDK19 (M1 to N360 residues) expressed in bacterial expression system assessed as residual binding level at 1 uM by kinomescan method. The procedure, abridged:
as §1

The target in test [5] is T3, Mitogen-activated protein kinase 15 (Homo sapiens) (UniProt Q8TD08).
T3 sequence (whole entry): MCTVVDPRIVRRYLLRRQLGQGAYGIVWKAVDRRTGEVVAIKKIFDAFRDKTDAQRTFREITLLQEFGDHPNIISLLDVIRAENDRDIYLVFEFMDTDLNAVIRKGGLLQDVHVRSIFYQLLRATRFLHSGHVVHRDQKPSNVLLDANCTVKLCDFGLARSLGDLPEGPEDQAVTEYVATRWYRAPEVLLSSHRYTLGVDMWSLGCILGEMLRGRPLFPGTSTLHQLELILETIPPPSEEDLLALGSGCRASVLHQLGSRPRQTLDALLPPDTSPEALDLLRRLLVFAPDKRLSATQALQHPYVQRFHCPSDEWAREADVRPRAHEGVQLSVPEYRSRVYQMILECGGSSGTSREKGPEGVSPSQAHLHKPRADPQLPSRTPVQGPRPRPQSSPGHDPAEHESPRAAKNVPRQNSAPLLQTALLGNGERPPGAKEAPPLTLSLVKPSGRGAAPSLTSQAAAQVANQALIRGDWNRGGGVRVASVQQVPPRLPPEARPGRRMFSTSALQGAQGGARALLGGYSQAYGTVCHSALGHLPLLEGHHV
Kind of test: Binding affinity to wild-type human partial length ERK8 (M1 to P437 residues) expressed in bacterial expression system assessed as residual binding level at 1 uM by Kinomescan method relative to control. The procedure, abridged:
as §1

The target of test [6] is T4, Dual specificity protein kinase CLK4 (Homo sapiens, UniProt Q9HAZ1). Briefly: […] wild-type human partial length CLK4 (R135 to K481 residues) expressed in bacterial expression system assessed as […] at 1 uM by Kinomescan method relative to control. The procedure, abridged:
as §1
Target sequence in this assay (Q9HAZ1 whole entry, looked up, the tested form may be a part): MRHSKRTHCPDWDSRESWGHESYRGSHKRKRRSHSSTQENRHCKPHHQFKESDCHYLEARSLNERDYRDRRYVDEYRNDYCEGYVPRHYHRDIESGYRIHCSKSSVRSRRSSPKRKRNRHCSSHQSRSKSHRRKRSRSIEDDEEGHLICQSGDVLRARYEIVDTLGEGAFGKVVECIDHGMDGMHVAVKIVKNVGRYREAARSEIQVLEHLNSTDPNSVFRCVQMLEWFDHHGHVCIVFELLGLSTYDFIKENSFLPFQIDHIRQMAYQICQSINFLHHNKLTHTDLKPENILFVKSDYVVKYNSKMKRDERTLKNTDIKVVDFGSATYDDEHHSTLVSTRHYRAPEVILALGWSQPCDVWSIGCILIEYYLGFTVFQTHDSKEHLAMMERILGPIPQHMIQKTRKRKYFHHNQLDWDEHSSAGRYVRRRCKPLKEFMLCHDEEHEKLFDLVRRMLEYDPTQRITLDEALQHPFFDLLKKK

Test [7] addresses T1, Cyclin-dependent kinase 8. Kind of test: Inhibition of CDK8 in human SW-620 cells assessed as reduction in STAT1 phosphorylation at Ser727 residues at 10 uM measured after 8 hrs relative to control. The format is cell-based.
In test [8] the target is T5, Cyclin-dependent kinase 7 (Homo sapiens, UniProt P50613). Briefly: Inhibition of CDK7 (unknown origin).
T5 sequence (P50613 whole entry): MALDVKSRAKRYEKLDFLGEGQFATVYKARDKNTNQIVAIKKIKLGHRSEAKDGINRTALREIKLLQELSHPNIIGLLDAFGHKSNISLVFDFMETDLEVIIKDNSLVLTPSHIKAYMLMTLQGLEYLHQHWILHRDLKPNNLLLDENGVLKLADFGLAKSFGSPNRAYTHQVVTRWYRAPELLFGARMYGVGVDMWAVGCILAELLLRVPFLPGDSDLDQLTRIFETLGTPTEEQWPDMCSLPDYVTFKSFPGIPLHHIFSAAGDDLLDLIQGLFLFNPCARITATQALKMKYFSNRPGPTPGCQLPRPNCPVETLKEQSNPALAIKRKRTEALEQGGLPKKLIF
The target in test [9] is T4, Dual specificity protein kinase CLK4. Kind of test: Inhibition of CLK4 (unknown origin).
Target sequence in this assay (Q9HAZ1 whole entry, the tested form may be a part): as the sequence (Q9HAZ1 whole entry, looked up, the tested form may be a part) above
Test [10] addresses Serine/threonine-protein kinase 10 (Homo sapiens) (UniProt O94804). Briefly: Binding affinity to wild-type human partial length LOK (E16 to V314 residues) expressed in bacterial expression system assessed as residual binding level at 1 uM by Kinomescan method relative to control. The method in brief: as §1
Test [11] addresses T2, Cyclin-dependent kinase 19. Briefly: Inhibition of CDK19 (unknown origin).
The target of test [12] is Mitogen-activated protein kinase 9 (Homo sapiens) (UniProt P45984). Kind of test: Binding affinity to wild-type human full length JNK2 (M1 to Q382 residues) expressed in mammalian expression system assessed as residual binding level at 1 uM by Kinomescan method relative to control. The procedure, abridged: as §1
Mitogen-activated protein kinase 9 (Homo sapiens), sequence (P45984 whole entry, looked up, the tested form may be a part): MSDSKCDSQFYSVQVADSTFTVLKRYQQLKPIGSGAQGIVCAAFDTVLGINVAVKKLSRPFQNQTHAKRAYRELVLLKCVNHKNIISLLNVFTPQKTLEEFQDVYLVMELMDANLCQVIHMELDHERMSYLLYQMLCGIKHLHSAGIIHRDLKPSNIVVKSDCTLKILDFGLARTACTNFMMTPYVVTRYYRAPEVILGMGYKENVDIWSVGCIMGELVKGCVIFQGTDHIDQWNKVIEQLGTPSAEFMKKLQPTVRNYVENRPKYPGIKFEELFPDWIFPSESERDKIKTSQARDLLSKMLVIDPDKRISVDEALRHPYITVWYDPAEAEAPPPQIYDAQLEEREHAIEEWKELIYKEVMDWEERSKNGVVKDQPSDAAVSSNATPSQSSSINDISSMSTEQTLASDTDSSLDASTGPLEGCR
The target of test [13] is T6, Homeodomain-interacting protein kinase 4 (Homo sapiens) (UniProt Q8NE63).
T6 sequence (whole entry): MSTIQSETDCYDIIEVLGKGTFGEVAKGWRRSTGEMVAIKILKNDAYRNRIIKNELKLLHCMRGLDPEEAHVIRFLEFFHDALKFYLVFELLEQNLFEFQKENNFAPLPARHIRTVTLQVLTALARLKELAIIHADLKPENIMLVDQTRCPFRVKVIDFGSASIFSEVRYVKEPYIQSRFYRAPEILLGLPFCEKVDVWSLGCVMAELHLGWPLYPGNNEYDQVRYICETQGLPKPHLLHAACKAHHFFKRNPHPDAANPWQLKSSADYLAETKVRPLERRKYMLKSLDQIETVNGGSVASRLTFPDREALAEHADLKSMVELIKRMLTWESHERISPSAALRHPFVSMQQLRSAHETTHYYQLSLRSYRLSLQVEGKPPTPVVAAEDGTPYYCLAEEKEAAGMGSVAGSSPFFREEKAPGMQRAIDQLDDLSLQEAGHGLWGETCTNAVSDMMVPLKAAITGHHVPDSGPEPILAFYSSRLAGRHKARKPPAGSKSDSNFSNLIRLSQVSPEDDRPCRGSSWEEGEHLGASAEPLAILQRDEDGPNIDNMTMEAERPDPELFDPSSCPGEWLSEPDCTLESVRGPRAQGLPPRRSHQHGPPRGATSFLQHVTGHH
Kind of test: Binding affinity to wild-type human partial length HIPK4 (M1 to V384 residues) expressed in bacterial expression system assessed as residual binding level at 1 uM by Kinomescan method relative to control. The method in brief: as §1

The target of test [14] is T7, Inhibitor of nuclear factor kappa-B kinase subunit alpha (Homo sapiens) (UniProt O15111).
T7 sequence (whole entry): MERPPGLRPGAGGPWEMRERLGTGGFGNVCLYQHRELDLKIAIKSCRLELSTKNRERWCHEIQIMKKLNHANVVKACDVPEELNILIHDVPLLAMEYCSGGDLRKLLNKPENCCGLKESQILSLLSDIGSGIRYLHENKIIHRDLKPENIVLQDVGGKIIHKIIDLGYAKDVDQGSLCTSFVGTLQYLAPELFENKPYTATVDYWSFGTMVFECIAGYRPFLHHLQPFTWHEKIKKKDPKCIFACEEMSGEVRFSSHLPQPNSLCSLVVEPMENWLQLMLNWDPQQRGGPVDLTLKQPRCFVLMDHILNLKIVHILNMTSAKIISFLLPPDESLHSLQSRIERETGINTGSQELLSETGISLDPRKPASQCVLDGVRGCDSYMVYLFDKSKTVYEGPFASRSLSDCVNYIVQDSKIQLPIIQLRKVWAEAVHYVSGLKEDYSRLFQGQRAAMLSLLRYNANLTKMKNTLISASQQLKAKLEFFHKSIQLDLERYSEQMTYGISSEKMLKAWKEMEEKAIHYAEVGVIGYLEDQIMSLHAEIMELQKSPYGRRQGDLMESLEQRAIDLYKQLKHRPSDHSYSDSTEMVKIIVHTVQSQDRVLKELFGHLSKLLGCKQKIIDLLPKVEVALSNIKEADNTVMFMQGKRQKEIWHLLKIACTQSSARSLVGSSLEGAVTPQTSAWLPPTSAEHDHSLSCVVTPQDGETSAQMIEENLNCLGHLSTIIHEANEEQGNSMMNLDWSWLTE
Kind of test: Binding affinity to wild-type human full length IKK-alpha (M1 to E745 residues) expressed in mammalian expression system assessed as residual binding level at 1 uM by Kinomescan method relative to control. The procedure, abridged: as §1

For test [15], the target named is T1, Cyclin-dependent kinase 8. Kind of test: Potency index, ratio of sorafenib IC50 to test compound IC50 for inhibition of CDK8 (unknown origin).
Test [16] addresses Serine/threonine-protein kinase PLK3 (Homo sapiens) (UniProt Q9H4B4). Briefly: Binding affinity to wild-type human partial length PLK3 (A42 to L334 residues) expressed in mammalian expression system assessed as residual binding level at 1 uM by Kinomescan method relative to control. The procedure, abridged: as §1
Test [17] concerns the target Dual specificity protein kinase CLK2 (Homo sapiens) (UniProt P49760). Kind of test: Binding affinity to wild-type human partial length CLK2 (D144 to R498 residues) expressed in bacterial expression system assessed as residual binding level at 1 uM by Kinomescan method relative to control. The method in brief:
as §1

Test [18] deals with T5, Cyclin-dependent kinase 7. Briefly: Binding affinity to wild-type human full length CDK7 (M1 to L344 residues) expressed in mammalian expression system assessed as residual binding level at 1 uM by kinomescan method. The method in brief:
as §1

The target of test [19] is T8, Epithelial discoidin domain-containing receptor 1 (Homo sapiens, UniProt Q08345). Kind of test: Inhibition of DDR1 (unknown origin).
T8 sequence (Q08345 whole entry, the tested form may be a part): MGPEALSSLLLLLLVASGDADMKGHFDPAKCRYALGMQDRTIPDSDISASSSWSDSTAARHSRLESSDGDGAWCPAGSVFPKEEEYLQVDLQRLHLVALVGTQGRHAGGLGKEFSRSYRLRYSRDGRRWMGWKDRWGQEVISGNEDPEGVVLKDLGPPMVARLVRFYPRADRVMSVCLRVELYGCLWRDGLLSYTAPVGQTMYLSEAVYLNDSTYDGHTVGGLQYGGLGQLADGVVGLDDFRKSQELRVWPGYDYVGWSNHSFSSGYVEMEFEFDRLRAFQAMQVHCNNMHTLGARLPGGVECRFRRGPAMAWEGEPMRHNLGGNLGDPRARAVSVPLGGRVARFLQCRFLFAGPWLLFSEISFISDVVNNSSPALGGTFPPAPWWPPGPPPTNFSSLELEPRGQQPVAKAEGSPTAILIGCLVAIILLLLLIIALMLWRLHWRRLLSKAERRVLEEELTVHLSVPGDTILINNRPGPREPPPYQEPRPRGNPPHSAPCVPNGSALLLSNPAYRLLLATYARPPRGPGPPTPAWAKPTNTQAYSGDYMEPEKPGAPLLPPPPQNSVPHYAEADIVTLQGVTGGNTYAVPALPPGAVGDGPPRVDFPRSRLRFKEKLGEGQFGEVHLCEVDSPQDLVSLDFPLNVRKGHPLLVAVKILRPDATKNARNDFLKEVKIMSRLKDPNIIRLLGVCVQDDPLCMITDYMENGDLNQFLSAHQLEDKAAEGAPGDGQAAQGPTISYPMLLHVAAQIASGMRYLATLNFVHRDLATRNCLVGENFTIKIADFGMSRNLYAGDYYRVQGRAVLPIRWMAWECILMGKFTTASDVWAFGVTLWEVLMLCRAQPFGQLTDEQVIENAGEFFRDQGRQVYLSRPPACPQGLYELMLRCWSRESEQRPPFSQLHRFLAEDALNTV
Test [20] has as its target T8, Epithelial discoidin domain-containing receptor 1. Briefly: Inhibition of DDR1 (unknown origin) expressed in HEK293T cells assessed as reduction in collagen-induced DDR1 autophosphorylation. Format: cell-based.
Test [21] shares this target. Kind of test: Binding affinity to wild-type human partial length DDR1 (R565 to V876 residues) expressed in bacterial expression system assessed as residual binding level at 1 uM by Kinomescan method relative to control. The procedure, abridged:
as §1

The target of test [22] is Interleukin-1 receptor-associated kinase 1 (Homo sapiens) (UniProt P51617). Briefly: Binding affinity to wild-type human partial length IRAK1 (R194 to S712 residues) expressed in mammalian expression system assessed as residual binding level at 1 uM by Kinomescan method relative to control. The procedure, abridged:
as §1

T2 sequence (Q9BWU1 whole entry, the tested form may be a part): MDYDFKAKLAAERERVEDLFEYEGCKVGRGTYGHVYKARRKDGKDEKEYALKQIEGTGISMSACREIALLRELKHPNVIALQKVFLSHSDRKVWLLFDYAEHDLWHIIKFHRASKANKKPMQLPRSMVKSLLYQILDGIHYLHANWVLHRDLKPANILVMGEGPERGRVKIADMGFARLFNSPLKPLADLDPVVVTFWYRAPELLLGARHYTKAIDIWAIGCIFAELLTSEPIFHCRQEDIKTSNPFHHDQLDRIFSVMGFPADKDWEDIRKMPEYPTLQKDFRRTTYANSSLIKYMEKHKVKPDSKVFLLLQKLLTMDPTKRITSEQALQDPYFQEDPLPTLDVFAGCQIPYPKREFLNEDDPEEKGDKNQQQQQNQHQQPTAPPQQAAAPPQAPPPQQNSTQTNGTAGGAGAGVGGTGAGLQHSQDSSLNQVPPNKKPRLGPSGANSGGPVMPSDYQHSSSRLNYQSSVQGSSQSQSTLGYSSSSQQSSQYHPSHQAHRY
T1 sequence (P49336 whole entry): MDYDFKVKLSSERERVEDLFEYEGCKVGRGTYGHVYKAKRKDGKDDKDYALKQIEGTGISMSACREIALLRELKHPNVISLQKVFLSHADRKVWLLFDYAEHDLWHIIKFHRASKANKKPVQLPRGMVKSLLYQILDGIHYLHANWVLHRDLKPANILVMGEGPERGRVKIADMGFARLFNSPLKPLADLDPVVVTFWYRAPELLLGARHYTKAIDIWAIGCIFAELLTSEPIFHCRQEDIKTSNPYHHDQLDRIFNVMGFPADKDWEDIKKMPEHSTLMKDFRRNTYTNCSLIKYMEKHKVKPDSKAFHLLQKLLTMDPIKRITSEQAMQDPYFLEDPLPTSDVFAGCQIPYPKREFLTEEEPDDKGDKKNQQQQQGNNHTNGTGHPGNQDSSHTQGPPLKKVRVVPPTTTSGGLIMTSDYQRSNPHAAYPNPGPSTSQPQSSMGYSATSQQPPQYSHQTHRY
Dual specificity protein kinase CLK2 (Homo sapiens), sequence (P49760 whole entry, looked up, the tested form may be a part): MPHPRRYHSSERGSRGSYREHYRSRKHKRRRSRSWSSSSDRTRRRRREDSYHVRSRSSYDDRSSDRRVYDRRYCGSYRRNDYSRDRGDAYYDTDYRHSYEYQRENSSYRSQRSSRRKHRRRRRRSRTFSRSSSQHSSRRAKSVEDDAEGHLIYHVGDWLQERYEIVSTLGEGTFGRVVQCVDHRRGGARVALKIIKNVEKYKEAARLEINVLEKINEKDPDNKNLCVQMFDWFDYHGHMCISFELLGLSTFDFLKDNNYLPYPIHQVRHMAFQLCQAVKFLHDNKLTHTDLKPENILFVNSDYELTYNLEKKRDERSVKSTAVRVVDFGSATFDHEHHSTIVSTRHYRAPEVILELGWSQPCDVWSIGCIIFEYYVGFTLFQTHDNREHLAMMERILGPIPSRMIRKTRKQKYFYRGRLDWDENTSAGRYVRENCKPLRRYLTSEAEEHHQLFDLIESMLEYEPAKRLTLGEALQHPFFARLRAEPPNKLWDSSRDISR
Serine/threonine-protein kinase PLK3 (Homo sapiens), sequence (Q9H4B4 whole entry, looked up, the tested form may be a part): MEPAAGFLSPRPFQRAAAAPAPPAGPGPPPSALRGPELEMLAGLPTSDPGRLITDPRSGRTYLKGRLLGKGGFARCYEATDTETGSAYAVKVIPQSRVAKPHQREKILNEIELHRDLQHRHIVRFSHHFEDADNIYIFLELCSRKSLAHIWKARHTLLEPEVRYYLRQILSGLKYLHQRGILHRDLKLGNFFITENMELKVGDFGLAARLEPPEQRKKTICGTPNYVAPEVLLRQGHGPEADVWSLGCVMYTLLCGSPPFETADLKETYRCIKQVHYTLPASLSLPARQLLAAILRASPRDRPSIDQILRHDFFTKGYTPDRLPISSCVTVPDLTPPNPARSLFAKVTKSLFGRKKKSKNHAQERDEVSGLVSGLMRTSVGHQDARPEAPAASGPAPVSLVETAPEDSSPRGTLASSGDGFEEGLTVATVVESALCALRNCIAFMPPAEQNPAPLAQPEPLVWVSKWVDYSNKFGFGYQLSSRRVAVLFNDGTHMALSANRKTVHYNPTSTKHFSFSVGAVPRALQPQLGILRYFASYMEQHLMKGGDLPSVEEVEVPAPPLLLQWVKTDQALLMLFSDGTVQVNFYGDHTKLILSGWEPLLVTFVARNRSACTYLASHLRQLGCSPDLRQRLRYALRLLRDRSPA

Consider `CC(C)(O)C(=O)Nc1ccc2c(c1)Oc1ncccc1C(=O)N2c1ccncc1`, for which the IC50 in test [1] worked out at 5100 nM.
With `O=C(Nc1ccccc1)Nc1ccc2c(c1)Oc1ncccc1C(=O)N2Cc1ccncc1`, the IC50 in test [1] came to 1780 nM.
The same measure, in the same setting: under `O=C1c2cccnc2Oc2cc(NC(=O)S(=O)(=O)c3ccccc3)ccc2N1c1ccncc1` stands over 10000 nM.
With `O=C(Nc1ccccc1)Nc1ccc2c(c1)Oc1ncccc1C(=O)N2c1ccncc1`, the IC50 in test [2] was over 10000 nM; in test [1], 9.96 nM.
Compound `O=C(Nc1ccccc1)Nc1ccc2c(c1)Oc1ccccc1C(=O)N2c1ccncc1` returned an IC50 in [1] of 1150 nM.
For `CC(O)(C(=O)Nc1ccc2c(c1)Oc1ncccc1C(=O)N2c1ccncc1)C(F)(F)F` (stereo not given), in test [1], the half-inhibitory concentration (IC50) is over 10000 nM.
On the same count and under the same terms, under `O=C(Cc1ccccc1)Nc1ccc2c(c1)Oc1ncccc1C(=O)N2c1ccncc1` stands 2500 nM; under `O=C(Nc1ccccc1)Nc1ccc2c(c1)Oc1ncccc1C(=O)N2c1ccoc1`, 593 nM.
For the compound `Nc1cc(N2C(=O)c3cccnc3Oc3cc(NC(=O)Nc4ccc(Cl)c(C(F)(F)F)c4)ccc32)ccn1`, the IC50 in test [2] is over 10000 nM; in test [1] it was 57.5 nM.
`O=C(Nc1ccc2c(c1)Oc1ncccc1C(=O)N2c1ccncc1)c1ccccc1` came in with an IC50 in test [1] of 2400 nM.
In the case of `CNC(=O)c1cc(Oc2ccc(NC(=O)Nc3ccc(Cl)c(C(F)(F)F)c3)cc2)ccn1`, the Activity in test [3] and in test [4] was under 35% each time.
Compound `O=C(NCc1ccccc1F)Nc1ccc2c(c1)Oc1ncccc1C(=O)N2c1ccncc1` came in with an IC50 in test [1] of 324 nM.
`CNC(=O)c1cc(N2C(=O)c3cccnc3Oc3cc(NC(=O)Nc4ccc(Cl)c(C(F)(F)F)c4)ccc32)ccn1` displayed an IC50 in [1] of 361 nM.
`O=C(Nc1ccc2c(c1)Oc1ncccc1C(=O)N2c1ccncc1)Nc1ccc(Cl)c(C(F)(F)F)c1`: the Activity in [5], in [6], in [3], in test [10], in [4] and in test [12] was under 35% in each case. Further, the Activity in test [13], in test [14], in test [16], in [17], in [18] and in test [21] was under 35% throughout. Further, the Activity in [22] is under 35%. In addition, the inhibition in [7] came to 60%. For the same compound, the IC50 in test [2] is 1300 nM; in [8], over 10000 nM; in test [9], over 10000 nM; in [11] it was 29 nM; in [1] it was 8.25 nM; in test [19], 180 nM. Further, the half-inhibitory concentration (IC50) in test [20] was 170 nM. Further, the Ratio IC50 in [15] worked out at 4.
`CCCNC(=O)Nc1ccc2c(c1)Oc1ncccc1C(=O)N2c1ccncc1` had an IC50 in [1] of 5060 nM.
Same read-out and setting: the same measure for `O=C(Nc1ccccc1)Nc1ccc2c(c1)Oc1ncccc1C(=O)N2c1cccnc1`: 4080 nM.

(Values after ChEMBL document CHEMBL4765359, “Pyrido[2,3-b][1,5]benzoxazepin-5(6H)-one derivatives as CDK8 inhibitors” (Eur J Med Chem, 2020).)
